Test results published in the M2OR odorant receptor database.

Legend:
Conditions in all cases: stereoisomer not certain
UniProt Q8VGU3 = target: T1, UniProt Q8VGU3
T1 sequence (whole entry): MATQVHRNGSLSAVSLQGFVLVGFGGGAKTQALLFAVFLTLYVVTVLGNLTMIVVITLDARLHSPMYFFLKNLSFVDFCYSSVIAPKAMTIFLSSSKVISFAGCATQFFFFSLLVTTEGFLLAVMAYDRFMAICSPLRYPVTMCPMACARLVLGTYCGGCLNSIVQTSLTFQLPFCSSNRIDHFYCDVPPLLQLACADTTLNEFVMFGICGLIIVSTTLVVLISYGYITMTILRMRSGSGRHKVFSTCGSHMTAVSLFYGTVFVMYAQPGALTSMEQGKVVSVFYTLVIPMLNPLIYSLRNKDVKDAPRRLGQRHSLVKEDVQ
Summary of the method: (§1)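 Each receptor–molecule pair is labelled responsive or non-responsive (inactive) according to whether the original authors judged the measured signal statistically different from baseline. The data were taken from the main text and supplementary material of published papers and checked for typos and inconsistencies. Assay methods differed by source, with transient luciferase assays in mammalian cell lines being common.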

UniProt Q8VGV7 = target: T2, UniProt Q8VGV7
T2 sequence (whole entry): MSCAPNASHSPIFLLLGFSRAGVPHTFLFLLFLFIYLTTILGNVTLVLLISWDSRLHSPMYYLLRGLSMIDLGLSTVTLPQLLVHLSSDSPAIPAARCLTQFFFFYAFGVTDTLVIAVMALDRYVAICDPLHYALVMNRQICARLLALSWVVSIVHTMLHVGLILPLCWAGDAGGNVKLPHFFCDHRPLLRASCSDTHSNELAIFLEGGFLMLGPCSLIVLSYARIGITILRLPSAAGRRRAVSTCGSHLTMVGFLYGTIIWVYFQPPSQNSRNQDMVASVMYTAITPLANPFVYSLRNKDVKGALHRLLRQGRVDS
Summary of the method: as §1

UniProt Q8VGX3 = target: T3, UniProt Q8VGX3
T3 sequence (whole entry): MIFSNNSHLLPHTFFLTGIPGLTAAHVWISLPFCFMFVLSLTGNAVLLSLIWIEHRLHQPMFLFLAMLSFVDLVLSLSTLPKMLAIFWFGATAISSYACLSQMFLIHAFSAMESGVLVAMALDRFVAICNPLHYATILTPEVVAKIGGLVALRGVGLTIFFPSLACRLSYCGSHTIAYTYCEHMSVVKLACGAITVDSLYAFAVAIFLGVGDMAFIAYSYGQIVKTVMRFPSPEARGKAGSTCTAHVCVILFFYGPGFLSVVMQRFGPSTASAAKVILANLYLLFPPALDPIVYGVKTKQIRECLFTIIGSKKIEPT
Summary of the method: as §1

UniProt Q8VGX5 = target: T4, UniProt Q8VGX5
T4 sequence (whole entry): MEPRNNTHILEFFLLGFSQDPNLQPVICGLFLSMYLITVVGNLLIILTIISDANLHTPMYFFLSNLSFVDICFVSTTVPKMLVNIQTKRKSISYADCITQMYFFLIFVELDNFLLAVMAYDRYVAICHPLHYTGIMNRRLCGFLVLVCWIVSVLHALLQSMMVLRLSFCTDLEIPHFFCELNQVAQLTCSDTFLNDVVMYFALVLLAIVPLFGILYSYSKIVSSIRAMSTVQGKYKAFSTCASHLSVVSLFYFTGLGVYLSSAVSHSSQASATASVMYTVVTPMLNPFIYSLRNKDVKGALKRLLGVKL
Summary of the method: as §1

UniProt Q8VGW5 = target: T5, UniProt Q8VGW5
T5 sequence (whole entry): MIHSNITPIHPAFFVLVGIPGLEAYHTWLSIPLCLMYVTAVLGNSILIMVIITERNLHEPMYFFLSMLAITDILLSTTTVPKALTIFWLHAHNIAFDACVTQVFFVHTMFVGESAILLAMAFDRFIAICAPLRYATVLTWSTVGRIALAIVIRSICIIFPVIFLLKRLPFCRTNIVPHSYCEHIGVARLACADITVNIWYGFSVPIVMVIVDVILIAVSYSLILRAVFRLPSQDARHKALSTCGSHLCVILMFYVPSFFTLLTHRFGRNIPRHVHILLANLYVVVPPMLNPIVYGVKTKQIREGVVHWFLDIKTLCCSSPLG
Summary of the method: as §1

Measured: odorant receptor agonist call

CC(=O)OC1(C)CCC23CC1C(C)(C)C2CCC3C (stereo not drawn)
active: UniProt Q8VGU3
inactive: UniProt Q8VGV7 | UniProt Q8VGX3 | UniProt Q8VGX5

COc1nccnc1C
inactive: UniProt Q8VGU3 | UniProt Q8VGV7 | UniProt Q8VGX3 | UniProt Q8VGX5

CCCCCCCOC(=O)C(C)C
inactive: UniProt Q8VGU3 | UniProt Q8VGV7 | UniProt Q8VGX3 | UniProt Q8VGX5

Cc1c(C)c(C)c(C=O)c(C)c1C
inactive: UniProt Q8VGU3 | UniProt Q8VGV7 | UniProt Q8VGX3 | UniProt Q8VGX5

CCSCC
inactive: UniProt Q8VGU3 | UniProt Q8VGV7 | UniProt Q8VGX3 | UniProt Q8VGX5

CSSSC
inactive: UniProt Q8VGU3 | UniProt Q8VGV7 | UniProt Q8VGX3 | UniProt Q8VGX5

CCCCCOC(=O)CCC
inactive: UniProt Q8VGU3 | UniProt Q8VGV7 | UniProt Q8VGX3 | UniProt Q8VGX5

CC=Cc1ccc(OC)cc1
inactive: UniProt Q8VGU3 | UniProt Q8VGV7 | UniProt Q8VGX3 | UniProt Q8VGX5

c1ccc2ncccc2c1
inactive: UniProt Q8VGU3 | UniProt Q8VGV7 | UniProt Q8VGX3
active: UniProt Q8VGX5

CCCCCCC(=O)OCCCC
inactive: UniProt Q8VGU3 | UniProt Q8VGV7 | UniProt Q8VGX3 | UniProt Q8VGX5

CCOC(=O)C(C)CC (stereo not drawn)
inactive: UniProt Q8VGU3 | UniProt Q8VGV7 | UniProt Q8VGX3 | UniProt Q8VGX5

CCc1ccccc1O
inactive: UniProt Q8VGU3 | UniProt Q8VGV7 | UniProt Q8VGX3 | UniProt Q8VGX5

CCCCCCCCCC=CC=O
inactive: UniProt Q8VGU3 | UniProt Q8VGV7 | UniProt Q8VGX3 | UniProt Q8VGX5

CCCCCOC(=O)CC
inactive: UniProt Q8VGU3 | UniProt Q8VGV7 | UniProt Q8VGX3 | UniProt Q8VGX5

CCCCCC(C)O (stereo not drawn)
inactive: UniProt Q8VGU3 | UniProt Q8VGV7 | UniProt Q8VGX3 | UniProt Q8VGX5

C=CC(=C)CCC=C(C)C
inactive: UniProt Q8VGU3 | UniProt Q8VGV7 | UniProt Q8VGX3 | UniProt Q8VGX5

CSSCc1ccco1
inactive: UniProt Q8VGU3 | UniProt Q8VGV7 | UniProt Q8VGX3 | UniProt Q8VGX5

CC(=O)C=CC1=C(C)CCCC1(C)C
active: UniProt Q8VGX5
inactive: UniProt Q8VGU3 | UniProt Q8VGV7 | UniProt Q8VGX3

CNc1ccccc1C(=O)OC
inactive: UniProt Q8VGU3 | UniProt Q8VGV7 | UniProt Q8VGX3
active: UniProt Q8VGX5

CCCCCCCCC=CC=O
inactive: UniProt Q8VGU3 | UniProt Q8VGV7 | UniProt Q8VGX3 | UniProt Q8VGX5

C=CC(=O)CCCCC
inactive: UniProt Q8VGU3 | UniProt Q8VGV7 | UniProt Q8VGX3 | UniProt Q8VGX5

C=C(C)C1CCC(C)C(O)C1 (stereo not drawn)
active: UniProt Q8VGX5
inactive: UniProt Q8VGU3 | UniProt Q8VGV7 | UniProt Q8VGX3

CCCC=O
inactive: UniProt Q8VGU3 | UniProt Q8VGV7 | UniProt Q8VGX3
active: UniProt Q8VGX5

CCCCCCCCCCOC(C)=O
inactive: UniProt Q8VGU3 | UniProt Q8VGV7 | UniProt Q8VGX3 | UniProt Q8VGX5

CCCCCC(C=O)=Cc1ccccc1
inactive: UniProt Q8VGU3 | UniProt Q8VGV7 | UniProt Q8VGX3 | UniProt Q8VGX5

CCC(C)O (stereo not drawn)
inactive: UniProt Q8VGU3 | UniProt Q8VGV7 | UniProt Q8VGX3 | UniProt Q8VGX5

CC(C)CCN
inactive: UniProt Q8VGU3 | UniProt Q8VGV7 | UniProt Q8VGX3 | UniProt Q8VGX5

OCC=Cc1ccccc1
inactive: UniProt Q8VGU3 | UniProt Q8VGV7 | UniProt Q8VGX3 | UniProt Q8VGX5

CCCCCCC=CC=O
inactive: UniProt Q8VGU3 | UniProt Q8VGV7 | UniProt Q8VGX3 | UniProt Q8VGX5

CCCCCCC(C)O (stereo not drawn)
inactive: UniProt Q8VGU3 | UniProt Q8VGV7 | UniProt Q8VGX3 | UniProt Q8VGX5

C1CCOC1
inactive: UniProt Q8VGU3 | UniProt Q8VGV7 | UniProt Q8VGX3 | UniProt Q8VGX5

C=C(C)C1CC=C(C)CC1 (stereo not drawn)
active: UniProt Q8VGX3
inactive: UniProt Q8VGU3 | UniProt Q8VGV7 | UniProt Q8VGX5

Cc1ccccc1OC(=O)C(C)C
inactive: UniProt Q8VGU3 | UniProt Q8VGV7 | UniProt Q8VGX3 | UniProt Q8VGX5

CC(C)=C1CCC(C)CC1=O (stereo not drawn)
inactive: UniProt Q8VGU3 | UniProt Q8VGV7 | UniProt Q8VGX3
active: UniProt Q8VGX5

CC(=O)C1(C)CC2=C(CCCC2(C)C)CC1C (stereo not drawn)
inactive: UniProt Q8VGU3 | UniProt Q8VGX3 | UniProt Q8VGX5
active: UniProt Q8VGV7

CCOC(=O)CC(C)C
inactive: UniProt Q8VGU3 | UniProt Q8VGV7 | UniProt Q8VGX3 | UniProt Q8VGX5

CC=CC(=O)C1=C(C)CCCC1(C)C
inactive: UniProt Q8VGU3 | UniProt Q8VGV7 | UniProt Q8VGX3
active: UniProt Q8VGX5

Cc1ccc(C(C)C)c(O)c1
active: UniProt Q8VGX3
inactive: UniProt Q8VGU3 | UniProt Q8VGV7 | UniProt Q8VGX5

CCCO
inactive: UniProt Q8VGU3 | UniProt Q8VGV7 | UniProt Q8VGX3 | UniProt Q8VGX5

Cc1ccc2c(c1)OCC(=O)CO2
inactive: UniProt Q8VGU3 | UniProt Q8VGV7 | UniProt Q8VGX3 | UniProt Q8VGX5

CCCCCCCCCCCO
inactive: UniProt Q8VGU3 | UniProt Q8VGV7 | UniProt Q8VGX3 | UniProt Q8VGX5

CCCCOC(=O)CCC
inactive: UniProt Q8VGW5

CC(C)=CCCC(C)=CCOC(=O)C(C)C
inactive: UniProt Q8VGU3 | UniProt Q8VGV7 | UniProt Q8VGX3
active: UniProt Q8VGX5

C1CCOCC1
inactive: UniProt Q8VGU3 | UniProt Q8VGV7 | UniProt Q8VGX3 | UniProt Q8VGX5
